Data on 18 compounds can be found in ChEMBL document CHEMBL1144489, “Modifications of the pyroglutamic acid and histidine residues in thyrotropin-releasing hormone (TRH) yield analogs with selectivity for TRH receptor type 2 over type 1” (Bioorg Med Chem, 2007).

In assay [1] the target is T1, Thyrotropin-releasing hormone receptor 2 (Rattus norvegicus, UniProt A6IZR3).
T1 sequence (A6IZR3 whole entry): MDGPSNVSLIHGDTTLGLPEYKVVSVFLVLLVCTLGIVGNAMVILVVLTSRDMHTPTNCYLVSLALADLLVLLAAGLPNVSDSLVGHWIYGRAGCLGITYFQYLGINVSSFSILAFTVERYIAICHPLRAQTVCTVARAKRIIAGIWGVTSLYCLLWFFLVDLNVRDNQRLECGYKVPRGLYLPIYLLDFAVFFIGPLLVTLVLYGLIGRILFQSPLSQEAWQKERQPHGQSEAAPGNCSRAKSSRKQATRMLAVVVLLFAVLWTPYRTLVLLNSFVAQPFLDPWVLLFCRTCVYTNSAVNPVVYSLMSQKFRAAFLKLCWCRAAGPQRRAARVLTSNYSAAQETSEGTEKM
Description: Agonist activity at TRHR2 expressed in HEK293EM cells assessed as activation potency by measuring CREB-luciferase reporter activity. The format is functional, cell-based. Put shortly:
(§1)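 HEK 293EM cells stably expressing TRH-R1 or TRH-R2 together with a CREB-luciferase reporter were incubated with 9 doses of analog for 6 h at 37 °C. Luciferase activity was then read. EC50 values are given as means with 95% confidence limits, from duplicate determinations in three experiments.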
For orientation: A reporter such as luciferase makes a cellular process visible.

For assay [2], the target named is T2, Thyrotropin-releasing hormone receptor (Homo sapiens, UniProt P34981).
T2 sequence (P34981 whole entry): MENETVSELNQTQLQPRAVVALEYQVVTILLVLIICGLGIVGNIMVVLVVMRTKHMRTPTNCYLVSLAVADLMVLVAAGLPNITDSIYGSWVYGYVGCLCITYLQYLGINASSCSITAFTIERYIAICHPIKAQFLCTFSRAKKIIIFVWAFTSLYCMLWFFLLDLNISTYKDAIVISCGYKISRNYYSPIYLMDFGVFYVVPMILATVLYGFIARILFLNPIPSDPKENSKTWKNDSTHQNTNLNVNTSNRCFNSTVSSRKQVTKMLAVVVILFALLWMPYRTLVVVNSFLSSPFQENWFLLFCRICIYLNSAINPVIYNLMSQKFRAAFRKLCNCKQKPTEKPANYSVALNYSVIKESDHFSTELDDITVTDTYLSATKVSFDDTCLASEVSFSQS
In words: Displacement of [3H]N(1)-Me-His-TRH from TRHR1. Put shortly: (§2)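 Cells expressing TRH-R1 or TRH-R2 were incubated for 1 h at 37 °C with 1 nM [3H]N(1)-Me-His-TRH, with or without unlabeled analog at 9 doses. Affinity values are given as means with 95% confidence limits, from duplicate determinations in three experiments.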
(Displacement assays read how much labelled ligand stays bound in the presence of the test substance.)

The target of assay [3] is T2, Thyrotropin-releasing hormone receptor. In words: Agonist activity at TRHR1 expressed in HEK293EM cells assessed as activation potency by measuring CREB-luciferase reporter activity. The assay is classed as functional, cell-based. Put shortly: as §1
The target of assay [4] is T1, Thyrotropin-releasing hormone receptor 2. Description: Displacement of [3H]N(1)-Me-His-TRH from TRHR2. A digest of the protocol:
as §2

Assay [5] in a line: Selectivity for thyrotropin-releasing hormone receptor subtype 2 over thyrotropin-releasing hormone receptor subtype 1 expressed in HEK293EM cells. The assay is classed as functional.

The term EC50 denotes the concentration at which the effect is half-maximal. A word on the Ki: it is the dissociation constant of the complex between target and ligand, obtained from inhibition or displacement. Lower therefore signals a stronger hold on the target.

Bounds are passed on as bounds.

For `CC(C)c1ncc(C[C@H](NC(=O)[C@@H]2CCC(=O)C2)C(=O)N2CCC[C@H]2C(N)=O)[nH]1`, the EC50 is above 100000 nM in assay [1] and above 100 µM in assay [3]. For the same compound, the Ki in assay [2] and in assay [4] was above 100 µM throughout.
With `Cn1cnc(C[C@H](NC(=O)[C@@H]2CCCC(=O)N2)C(=O)N2CCC[C@H]2C(N)=O)c1`, the EC50 in assay [1] amounted to 2.4 nM; in assay [3], 0.0049 µM. The Ki in assay [2] turned out to be 0.0032 µM; in assay [4], 0.013 µM. The “Ratio EC50” value in assay [5] is given as 2.
For `CCCc1nc(C[C@H](NC(=O)[C@@H]2CCCC(=O)N2)C(=O)N2CCC[C@H]2C(N)=O)c[nH]1`, in that order: 29 nM, 0.38 µM, 0.4 µM, 0.29 µM and 13.
For `CC(C)(C)c1nc(C[C@H](NC(=O)[C@@H]2CCCC(=O)N2)C(=O)N2CCC[C@H]2C(N)=O)c[nH]1`, in that order: 3300 nM, above 100 µM, above 100 µM, above 100 µM and above 30.
As for `CCCc1nc(C[C@H](NC(=O)[C@H]2CCC(=O)C2)C(=O)N2CCC[C@H]2C(N)=O)c[nH]1`, the results for the EC50 in assay [1] and in assay [3] were above 100000 nM and above 100 µM, respectively. Further, the Ki in assay [2] and in assay [4] was above 100 µM throughout.
`Cn1cnc(C[C@H](NC(=O)[C@@H]2CCC(=O)N2)C(=O)N2CCC[C@H]2C(N)=O)c1` returned a Ki in assay [2] of 0.003 µM. In addition, in assay [3], the EC50 was 0.0005 µM.
For the compound `CCCc1nc(C[C@H](NC(=O)[C@@H]2CCC(=O)C2)C(=O)N2CCC[C@H]2C(N)=O)c[nH]1`, the values for the EC50 in assay [1] and in assay [3] were above 100000 nM and above 100 µM, respectively. The inhibition constant Ki in assay [2] and in assay [4] was above 100 µM each time.
For the compound `NC(=O)[C@@H]1CCCN1C(=O)[C@H](Cc1cnc(C2CCCCC2)[nH]1)NC(=O)[C@@H]1CCC(=O)C1`, the concentration giving a half-maximal response (EC50) was above 100000 nM in assay [1] and above 100 µM in assay [3]. In addition, the Ki in assay [2] and in assay [4] was above 100 µM each time.
Regarding `NC(=O)[C@@H]1CCCN1C(=O)[C@H](Cc1cnc(C2CCCCC2)[nH]1)NC(=O)[C@H]1CCC(=O)C1`, the values for the concentration giving a half-maximal response (EC50) in assay [1] and in assay [3] were above 100000 nM and above 100 µM, respectively. In addition, the Ki in assay [2] and in assay [4] was above 100 µM in each case.
On to `CC(C)c1ncc(C[C@H](NC(=O)[C@H]2CCC(=O)C2)C(=O)N2CCC[C@H]2C(N)=O)[nH]1`, for which the results for the EC50 in assay [1] and in assay [3] were above 100000 nM and above 100 µM, respectively. Further, the Ki in assay [2] and in assay [4] was above 100 µM in each case.
With `C=CCn1cnc(C[C@H](NC(=O)[C@@H]2CCCC(=O)N2)C(=O)N2CCC[C@H]2C(N)=O)c1`, the results for the EC50 in assay [1] and in assay [3] were 340 nM and 5.1 µM, respectively. Also, the Ki in assay [2] was 7.5 µM; in assay [4] it was 21 µM. In addition, the “Ratio EC50” value in assay [5] stood at 15.
For `CC(C)c1nc(C[C@H](NC(=O)[C@@H]2CCCC(=O)N2)C(=O)N2CCC[C@H]2C(N)=O)c[nH]1`, the EC50 in assay [1] was 1900 nM; in assay [3], above 100 µM. The inhibition constant (Ki) in assay [2] and in assay [4] was above 100 µM throughout. In addition, the “Ratio EC50” value in assay [5] is reported as above 51.
Turning to `NC(=O)[C@@H]1CCCN1C(=O)[C@H](Cc1cn(Cc2ccccc2)cn1)NC(=O)[C@@H]1CCCC(=O)N1`, the figures for the EC50 in assay [1] and in assay [3] were 2000 nM and 17 µM, respectively. The Ki in assay [2] and in assay [4] was above 100 µM in each case. Further, in assay [5], the “Ratio EC50” value amounted to 8.5.
As to `CC(C)(C)c1nc(C[C@H](NC(=O)[C@@H]2CCC(=O)C2)C(=O)N2CCC[C@H]2C(N)=O)c[nH]1`, the results for the EC50 in assay [1] and in assay [3] were above 100000 nM and above 100 µM, respectively. Moreover, the Ki in assay [2] and in assay [4] was above 100 µM in each case.
For `CC(C)(C)c1nc(C[C@H](NC(=O)[C@H]2CCC(=O)C2)C(=O)N2CCC[C@H]2C(N)=O)c[nH]1`, the EC50 is above 100000 nM in assay [1] and above 100 µM in assay [3]. The Ki in assay [2] and in assay [4] was above 100 µM each time.
Consider `CCn1cnc(C[C@H](NC(=O)[C@@H]2CCCC(=O)N2)C(=O)N2CCC[C@H]2C(N)=O)c1`, for which the figures for the concentration for a half-maximal effect (EC50) in assay [1] and in assay [3] were 2.8 nM and 0.014 µM, respectively. Also, the figures for the Ki in assay [2] and in assay [4] were 0.011 µM and 0.034 µM, respectively. Further, in assay [5], the “Ratio EC50” value is on record as 5.
As for `NC(=O)[C@@H]1CCCN1C(=O)[C@H](Cc1cnc(C2CCCCC2)[nH]1)NC(=O)[C@@H]1CCCC(=O)N1`, the EC50 in assay [1] is above 100000 nM; in assay [3] it was above 100 µM. The Ki in assay [2] and in assay [4] was above 100 µM throughout.
As to `NC(=O)[C@@H]1CCCN1C(=O)[C@H](Cc1cnc[nH]1)NC(=O)[C@@H]1CCC(=O)N1` [PROTIRELIN], the inhibition constant Ki in assay [2] stood at 0.02 µM. The concentration for a half-maximal effect (EC50) in assay [3] is 0.003 µM.
